Format in all cases: microsomes
Conditions in all cases: Microsome

Assay [1] deals with T1, Mitochondrial amidoxime-reducing component 1 (Homo sapiens) (UniProt Q5VT66).
T1 sequence (whole entry): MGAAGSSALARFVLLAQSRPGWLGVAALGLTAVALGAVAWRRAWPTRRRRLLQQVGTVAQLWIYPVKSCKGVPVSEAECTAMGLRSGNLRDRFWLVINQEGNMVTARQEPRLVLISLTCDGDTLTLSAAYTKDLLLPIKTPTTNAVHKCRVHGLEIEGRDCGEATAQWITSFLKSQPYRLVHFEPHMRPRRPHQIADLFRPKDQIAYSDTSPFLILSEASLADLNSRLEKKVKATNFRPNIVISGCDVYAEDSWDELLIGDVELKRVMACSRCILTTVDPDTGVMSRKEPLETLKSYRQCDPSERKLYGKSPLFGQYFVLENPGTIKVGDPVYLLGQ
Put plainly: Specific activity at molybdenum cofactor/metal-free precursor molybopterin bound human recombinant mARC1 expressed in Escherichia coli TP1000 assessed as reduction to pentamidine monoamidoxime in complete reconstituted system containing microsomal cyt b5, NADH and microsomal NADH cyt b5 reductase per mg of protein at 0.5 mM by HPLC analysis. The procedure, abridged:
(§1)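 His6-tagged human mARC1 expressed in E. coli TP1000 (22 °C, IPTG induction, 1 mM sodium molybdate added) and Ni-NTA purified. Assay mix: 100 µg mARC1, 0.05 U pig liver microsomal NADH cyt b5 reductase, 200 pmol microsomal cyt b5, 0.5 mM N-hydroxylated substrate, 1 mM NADH, 100 mM potassium phosphate pH 6.0. Omitted components as stated per line. Aerobic, 37 °C, 3 min preincubation, NADH start, 15 or 20 min, methanol stop. Product quantified by HPLC; mean ± SD, n=4.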

Assay [2] addresses T1, Mitochondrial amidoxime-reducing component 1 (Homo sapiens). Put plainly: Specific activity at molybdenum cofactor/metal-free precursor molybopterin bound human recombinant mARC1 expressed in Escherichia coli TP1000 assessed as reduction to pentamidine in complete reconstituted system containing microsomal cyt b5, NADH and microsomal NADH cyt b5 reductase per mg of protein at 0.5 mM by HPLC analysis. The procedure, abridged: as §1

For assay [3] the target is unchanged. Put plainly: Specific activity at molybdenum cofactor/metal-free precursor molybopterin bound human recombinant mARC1 expressed in Escherichia coli TP1000 assessed as reduction to melagatran in complete reconstituted system containing microsomal cyt b5, NADH and microsomal NADH cyt b5 reductase per mg of protein at 0.5 mM by HPLC analysis. Summed up: as §1

For assay [4] the target is unchanged. Briefly: Specific activity at molybdenum cofactor/metal-free precursor molybopterin bound human recombinant mARC1 expressed in Escherichia coli TP1000 assessed as reduction to diminazene in complete reconstituted system containing microsomal cyt b5, NADH and microsomal NADH cyt b5 reductase per mg of protein at 0.5 mM by HPLC analysis. Summed up: as §1
The target is the same in assay [5]. Briefly: Specific activity at molybdenum cofactor/metal-free precursor molybopterin bound human recombinant mARC1 expressed in Escherichia coli TP1000 assessed as reduction to diminazene monoamidoxime in complete reconstituted system containing microsomal cyt b5, NADH and microsomal NADH cyt b5 reductase per mg of protein at 0.5 mM by HPLC analysis. The procedure, abridged: as §1

The target is the same in assay [6]. Briefly: Specific activity at molybdenum cofactor/metal-free precursor molybopterin bound human recombinant mARC1 expressed in Escherichia coli TP1000 assessed as reduction to guanabenz in complete reconstituted system containing microsomal cyt b5, NADH and microsomal NADH cyt b5 reductase per mg of protein at 0.5 mM by HPLC analysis. The procedure, abridged: as §1

Assay [7] shares this target. Briefly: Specific activity at molybdenum cofactor/metal-free precursor molybopterin bound human recombinant mARC1 expressed in Escherichia coli TP1000 assessed as reduction to benzamidine in reconstituted system containing microsomal cyt b5 and NADH without microsomal NADH cytochrome b5 reductase per mg of protein at 0.5 mM by HPLC analysis. Summed up:
as §1

Assay [8] has the same target. Briefly: Specific activity at molybdenum cofactor/metal-free precursor molybopterin bound human recombinant mARC1 expressed in Escherichia coli TP1000 assessed as reduction to benzamidine in reconstituted system containing NADH and microsomal NADH cyt b5 reductase without microsomal cytochrome b5 per mg of protein at 0.5 mM by HPLC analysis. Summed up: as §1
For assay [9] the target is unchanged. Briefly: Specific activity at molybdenum cofactor/metal-free precursor molybopterin bound human recombinant mARC1 expressed in Escherichia coli TP1000 assessed as reduction to benzamidine in complete reconstituted system containing microsomal cyt b5, NADH and microsomal NADH cyt b5 reductase per mg of protein at 0.5 mM by HPLC analysis. Summed up: as §1
For assay [10] the target is unchanged. Briefly: Specific activity at molybdenum cofactor/metal-free precursor molybopterin bound human recombinant mARC1 expressed in Escherichia coli TP1000 assessed as reduction to debrisoquine in complete reconstituted system containing microsomal cyt b5, NADH and microsomal NADH cyt b5 reductase per mg of protein at 0.5 mM by HPLC analysis. Summed up: as §1

The source of these data is ChEMBL document CHEMBL1151750, “The fourth molybdenum containing enzyme mARC: cloning and involvement in the activation of N-hydroxylated prodrugs” (J Med Chem, 2008).

With `N/C(=N\O)c1ccc(OCCCCCOc2ccc(/C(N)=N/O)cc2)cc1`, the Activity amounted to 0.56 nmol/min in assay [1] and 0.49 nmol/min in assay [2].

As for `N=C(N)c1ccc(OCCCCCOc2ccc(/C(N)=N\O)cc2)cc1`, in assay [2], the Activity amounted to 6.59 nmol/min. On to `N/C(=N\O)c1ccc(CNC(=O)[C@@H]2CCN2C(=O)[C@H](NCC(=O)O)C2CCCCC2)cc1`, for which, in assay [3], the Activity amounted to 0.48 nmol/min. Turning to `N/C(=N\O)c1ccc(/N=N/Nc2ccc(/C(N)=N/O)cc2)cc1`, the values for the Activity in assay [4] and in assay [5] were 0.05 nmol/min and 4.31 nmol/min, respectively.

Take `N=C(NO)N/N=C/c1c(Cl)cccc1Cl`: the Activity in [6] was found to be 20.4 nmol/min.

In the case of `N/C(=N\O)c1ccccc1`, the Activity worked out at 0.2 nmol/min in assay [7], 0.23 nmol/min in assay [8] and 1.3 nmol/min in [9].

Turning to `N/C(=N\O)N1CCc2ccccc2C1`, in [10], the Activity was 15.9 nmol/min.
